Assay results as given in ChEMBL document CHEMBL3774312, “5-Substituted 3-isopropyl-7-[4-(2-pyridyl)benzyl]amino-1(2)H-pyrazolo[4,3-d]pyrimidines with anti-proliferative activity as potent and selective inhibitors of cyclin-dependent kinases” (Eur J Med Chem, 2016).
Calls of active or inactive are those of the source. The calls are words filed in the database; no cut-off is given here.

Experiments:
[1] = target: Cyclin-dependent kinase 2/cyclin E1 (Homo sapiens, UniProt P24941); experiment: Inhibition of CDK2/Cyclin E (unknown origin) expressed in sf9 cells using histone H1 as substrate in presence of [gamma33P]-ATP; assay type: cell-based
[2] = system: MCF7; experiment: Cell cycle arrest in BrdU pulse-labelled human MCF7 cells assessed as accumulation at late G2/M phase at 8 to 250 nM after 24 hrs by propidium iodide staining based flow cytometry; assay type: functional
[3] = target: Casein kinase I isoform delta (Homo sapiens) (UniProt P48730); experiment: Inhibition of recombinant CK1delta (unknown origin) assessed as residual activity at 1 uM relative to control
[4] = target: Calcium/calmodulin-dependent protein kinase type 1 (Homo sapiens) (UniProt Q14012); experiment: Inhibition of recombinant CAMK1 (unknown origin) assessed as residual activity at 1 uM relative to control
[5] = target: Ribosomal protein S6 kinase alpha-1 (Homo sapiens) (UniProt Q15418); experiment: Inhibition of recombinant RSK1 (unknown origin) assessed as residual activity at 1 uM relative to control
[6] = target: Serine/threonine-protein kinase Chk2 (Homo sapiens) (UniProt O96017); experiment: Inhibition of recombinant CHK2 (unknown origin) assessed as residual activity at 1 uM relative to control
[7] = system: K562; experiment: Cytotoxicity against human K562 cells assessed as reduction in cell viability after 72 hrs by calcein AM staining based fluorescence assay; assay type: functional; details: K562, 72 h
Procedure, shortened: (§1)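 Cells were grown in DMEM with 10% FBS, penicillin and streptomycin at 37 °C in 5% CO2. Three doses were tested in triplicate for 72 h.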

[8] = system: MCF7; experiment: Cytotoxicity against human MCF7 cells assessed as reduction in cell viability after 72 hrs by calcein AM staining based fluorescence assay; assay type: functional; procedure, shortened: as §1
[9] = (§2) Cytotoxicity against human HCT116 cells assessed as reduction in cell viability after 72 hrs by calcein AM staining based fluorescence assay; assay type: functional; details: HCT-116, 72 h
Procedure, shortened: (§3)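 Cells were grown in DMEM with 10% FBS, penicillin and streptomycin at 37 °C in 5% CO2. Three doses were tested in triplicate for 72 h. Live cells were read by Calcein AM fluorescence at 485/538 nm.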

[10] = system: HCT-116; experiment: as §2; assay type: functional; procedure, shortened: as §3
[11] = Cell cycle arrest in BrdU pulse-labelled human HCT116 cells assessed as decrease in cells at S phase at 125 to 500 nM after 24 hrs by propidium iodide staining based flow cytometry; assay type: functional; details: HCT-116
[12] = Cell cycle arrest in BrdU pulse-labelled human HCT116 cells assessed as accumulation at late G2/M phase at 125 to 500 nM after 24 hrs by propidium iodide staining based flow cytometry; assay type: functional; details: HCT-116
[13] = system: MCF7; experiment: Cell cycle arrest in BrdU pulse-labelled human MCF7 cells assessed as accumulation at subG1 phase at 8 to 250 nM after 24 hrs by propidium iodide staining based flow cytometry; assay type: functional
[14] = system: HCT-116; experiment: Induction of apoptosis in human HCT116 cells assessed as caspase7 activation using Ac-DEVD-AMC as substrate preincubated for 24 hrs followed by substrate addition measured after 3 hrs by fluorescence assay; assay type: functional, cell-based
[15] = system: G-361; experiment: Induction of apoptosis in human G361 cells assessed as caspase3 activation using Ac-DEVD-AMC as substrate at 5 times IC50 preincubated for 24 hrs followed by substrate addition measured after 3 hrs by fluorescence assay; assay type: functional, cell-based
[16] = system: G-361; experiment: Induction of apoptosis in human G361 cells assessed as caspase7 activation using Ac-DEVD-AMC as substrate at IC50 preincubated for 24 hrs followed by substrate addition measured after 3 hrs by fluorescence assay; assay type: functional, cell-based
[17] = target: Myosin light chain kinase, smooth muscle (Homo sapiens) (UniProt Q15746); experiment: Inhibition of recombinant smMLCK (unknown origin) assessed as residual activity at 1 uM relative to control
[18] = target: Serine/threonine-protein kinase TBK1 (Homo sapiens) (UniProt Q9UHD2); experiment: Inhibition of recombinant TBK1 (unknown origin) assessed as residual activity at 1 uM relative to control
[19] = target: Mitogen-activated protein kinase 8 (Homo sapiens) (UniProt P45983); experiment: Inhibition of recombinant JNK1 (unknown origin) assessed as residual activity at 1 uM relative to control
[20] = organism: Homo sapiens; experiment: Inhibition of recombinant PKA (unknown origin) assessed as residual activity at 1 uM relative to control
[21] = target: Serine/threonine-protein kinase PLK1 (Homo sapiens) (UniProt P53350); experiment: Inhibition of recombinant PLK1 (unknown origin) assessed as residual activity at 1 uM relative to control
[22] = target: Receptor-interacting serine/threonine-protein kinase 2 (Homo sapiens) (UniProt O43353); experiment: Inhibition of recombinant RIPK2 (unknown origin) assessed as residual activity at 1 uM relative to control
[23] = target: Tyrosine-protein kinase BTK (Homo sapiens) (UniProt Q06187); experiment: Inhibition of recombinant BTK (unknown origin) assessed as residual activity at 1 uM relative to control
[24] = target: MAP/microtubule affinity-regulating kinase 3 (Homo sapiens) (UniProt P27448); experiment: Inhibition of recombinant MARK3 (unknown origin) assessed as residual activity at 1 uM relative to control
[25] = target: Serine/threonine-protein kinase D1 (Homo sapiens) (UniProt Q15139); experiment: Inhibition of recombinant PKD1 (unknown origin) assessed as residual activity at 1 uM relative to control
[26] = target: Ribosomal protein S6 kinase beta-1 (Homo sapiens) (UniProt P23443); experiment: Inhibition of recombinant S6K1 (unknown origin) assessed as residual activity at 1 uM relative to control
[27] = target: Tyrosine-protein kinase Lck (Homo sapiens) (UniProt P06239); experiment: Inhibition of recombinant LCK (unknown origin) assessed as residual activity at 1 uM relative to control
[28] = target: Serine/threonine-protein kinase pim-1 (Homo sapiens) (UniProt P11309); experiment: Inhibition of recombinant PIM1 (unknown origin) assessed as residual activity at 1 uM relative to control
[29] = target: Homeodomain-interacting protein kinase 2 (Homo sapiens) (UniProt Q9H2X6); experiment: Inhibition of recombinant HIPK2 (unknown origin) assessed as residual activity at 1 uM relative to control
[30] = target: Tyrosine-protein kinase JAK2 (Homo sapiens) (UniProt O60674); experiment: Inhibition of recombinant JAK2 (unknown origin) assessed as residual activity at 1 uM relative to control
[31] = target: Insulin-like growth factor 1 receptor (Homo sapiens) (UniProt P08069); experiment: Inhibition of recombinant IGF1R (unknown origin) assessed as residual activity at 1 uM relative to control
[32] = target: Interleukin-1 receptor-associated kinase 4 (Homo sapiens) (UniProt Q9NWZ3); experiment: Inhibition of recombinant IRAK4 (unknown origin) assessed as residual activity at 1 uM relative to control
[33] = target: Serine/threonine-protein kinase Sgk1 (Homo sapiens) (UniProt O00141); experiment: Inhibition of recombinant SGK1 (unknown origin) assessed as residual activity at 1 uM relative to control
[34] = system: MCF7; experiment: Cell cycle arrest in BrdU pulse-labelled human MCF7 cells assessed as accumulation at late S phase at 8 to 250 nM after 24 hrs by propidium iodide staining based flow cytometry; assay type: functional

Chain of Mitogen-activated protein kinase 8 (Homo sapiens) (P45983 whole entry): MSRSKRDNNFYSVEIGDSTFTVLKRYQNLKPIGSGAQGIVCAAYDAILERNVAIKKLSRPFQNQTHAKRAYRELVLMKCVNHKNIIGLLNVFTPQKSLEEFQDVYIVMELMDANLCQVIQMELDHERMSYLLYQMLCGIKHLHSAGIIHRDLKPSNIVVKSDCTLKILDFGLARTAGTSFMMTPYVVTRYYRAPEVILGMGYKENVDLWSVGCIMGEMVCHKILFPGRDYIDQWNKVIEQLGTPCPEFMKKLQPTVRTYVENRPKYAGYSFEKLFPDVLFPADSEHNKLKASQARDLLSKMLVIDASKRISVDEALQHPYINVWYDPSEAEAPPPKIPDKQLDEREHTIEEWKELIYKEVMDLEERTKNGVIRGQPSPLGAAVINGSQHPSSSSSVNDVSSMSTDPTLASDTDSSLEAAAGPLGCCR
Chain of Serine/threonine-protein kinase Chk2 (Homo sapiens) (O96017 whole entry): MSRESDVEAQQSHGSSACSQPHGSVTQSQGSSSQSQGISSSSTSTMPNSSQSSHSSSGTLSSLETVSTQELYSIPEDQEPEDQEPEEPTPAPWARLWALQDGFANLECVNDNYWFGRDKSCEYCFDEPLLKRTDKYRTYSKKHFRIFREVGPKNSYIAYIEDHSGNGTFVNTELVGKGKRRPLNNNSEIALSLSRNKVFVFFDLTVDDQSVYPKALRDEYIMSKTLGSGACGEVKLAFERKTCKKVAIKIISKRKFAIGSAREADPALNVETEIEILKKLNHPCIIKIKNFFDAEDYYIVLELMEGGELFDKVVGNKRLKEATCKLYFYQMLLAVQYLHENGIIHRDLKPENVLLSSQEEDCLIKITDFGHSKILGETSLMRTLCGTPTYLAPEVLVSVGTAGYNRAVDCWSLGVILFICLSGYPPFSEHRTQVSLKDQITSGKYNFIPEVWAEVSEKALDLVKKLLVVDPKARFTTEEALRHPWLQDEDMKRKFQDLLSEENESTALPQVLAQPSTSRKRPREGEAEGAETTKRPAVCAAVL
Chain of Serine/threonine-protein kinase D1 (Homo sapiens) (Q15139 whole entry): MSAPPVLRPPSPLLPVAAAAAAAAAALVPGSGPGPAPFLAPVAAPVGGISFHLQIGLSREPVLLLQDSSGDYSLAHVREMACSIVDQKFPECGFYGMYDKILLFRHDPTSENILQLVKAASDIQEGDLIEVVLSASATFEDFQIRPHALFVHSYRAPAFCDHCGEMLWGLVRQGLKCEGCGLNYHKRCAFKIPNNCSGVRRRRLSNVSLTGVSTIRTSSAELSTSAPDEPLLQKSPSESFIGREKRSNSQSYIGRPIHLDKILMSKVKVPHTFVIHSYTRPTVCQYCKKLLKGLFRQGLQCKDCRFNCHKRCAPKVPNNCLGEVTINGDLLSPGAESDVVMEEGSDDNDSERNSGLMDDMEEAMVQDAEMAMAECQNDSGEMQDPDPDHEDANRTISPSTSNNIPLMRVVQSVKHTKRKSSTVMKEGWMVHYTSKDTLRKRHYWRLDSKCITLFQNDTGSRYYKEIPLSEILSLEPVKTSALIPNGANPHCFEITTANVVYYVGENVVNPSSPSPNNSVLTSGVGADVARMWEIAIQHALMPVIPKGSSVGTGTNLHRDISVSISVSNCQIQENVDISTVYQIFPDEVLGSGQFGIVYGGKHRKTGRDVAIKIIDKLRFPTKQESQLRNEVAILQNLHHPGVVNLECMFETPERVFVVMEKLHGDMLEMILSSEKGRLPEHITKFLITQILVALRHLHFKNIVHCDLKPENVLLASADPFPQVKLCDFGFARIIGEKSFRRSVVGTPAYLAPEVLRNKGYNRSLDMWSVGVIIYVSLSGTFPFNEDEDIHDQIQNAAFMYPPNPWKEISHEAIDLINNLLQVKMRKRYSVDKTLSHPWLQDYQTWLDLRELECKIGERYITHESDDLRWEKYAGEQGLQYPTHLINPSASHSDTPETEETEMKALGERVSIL
Chain of Homeodomain-interacting protein kinase 2 (Homo sapiens) (Q9H2X6 whole entry, looked up): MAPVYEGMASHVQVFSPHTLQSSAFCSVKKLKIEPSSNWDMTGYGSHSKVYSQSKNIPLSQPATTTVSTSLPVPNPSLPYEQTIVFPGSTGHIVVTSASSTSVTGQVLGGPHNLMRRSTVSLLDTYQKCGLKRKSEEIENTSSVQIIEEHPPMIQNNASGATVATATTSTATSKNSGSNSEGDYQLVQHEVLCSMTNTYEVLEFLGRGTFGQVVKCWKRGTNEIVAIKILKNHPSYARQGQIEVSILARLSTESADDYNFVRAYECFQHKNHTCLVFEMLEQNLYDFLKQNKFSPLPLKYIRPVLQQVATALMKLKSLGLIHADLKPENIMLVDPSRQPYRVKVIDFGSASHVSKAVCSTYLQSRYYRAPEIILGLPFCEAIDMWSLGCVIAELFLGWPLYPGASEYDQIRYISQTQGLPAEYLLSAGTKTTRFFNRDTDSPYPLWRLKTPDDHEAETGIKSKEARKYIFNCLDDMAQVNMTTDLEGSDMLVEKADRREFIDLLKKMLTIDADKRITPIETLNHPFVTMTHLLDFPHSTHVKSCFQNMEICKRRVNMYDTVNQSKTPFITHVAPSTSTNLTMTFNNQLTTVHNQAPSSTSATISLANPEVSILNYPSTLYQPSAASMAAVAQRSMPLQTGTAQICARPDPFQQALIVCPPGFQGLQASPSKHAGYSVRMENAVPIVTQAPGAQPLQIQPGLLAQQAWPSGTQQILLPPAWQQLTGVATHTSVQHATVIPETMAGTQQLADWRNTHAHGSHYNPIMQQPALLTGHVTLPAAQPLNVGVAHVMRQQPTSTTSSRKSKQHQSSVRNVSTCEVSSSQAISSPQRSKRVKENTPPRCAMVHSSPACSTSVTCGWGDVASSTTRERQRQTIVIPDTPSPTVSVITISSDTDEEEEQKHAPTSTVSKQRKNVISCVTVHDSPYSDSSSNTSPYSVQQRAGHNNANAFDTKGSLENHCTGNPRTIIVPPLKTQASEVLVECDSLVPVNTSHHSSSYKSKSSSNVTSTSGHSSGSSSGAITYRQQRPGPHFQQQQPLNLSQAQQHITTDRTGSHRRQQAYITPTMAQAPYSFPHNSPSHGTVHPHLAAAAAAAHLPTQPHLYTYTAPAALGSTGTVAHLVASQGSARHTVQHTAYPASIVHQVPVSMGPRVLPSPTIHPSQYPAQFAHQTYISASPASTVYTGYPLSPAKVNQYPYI
Chain of Serine/threonine-protein kinase PLK1 (Homo sapiens) (P53350 whole entry): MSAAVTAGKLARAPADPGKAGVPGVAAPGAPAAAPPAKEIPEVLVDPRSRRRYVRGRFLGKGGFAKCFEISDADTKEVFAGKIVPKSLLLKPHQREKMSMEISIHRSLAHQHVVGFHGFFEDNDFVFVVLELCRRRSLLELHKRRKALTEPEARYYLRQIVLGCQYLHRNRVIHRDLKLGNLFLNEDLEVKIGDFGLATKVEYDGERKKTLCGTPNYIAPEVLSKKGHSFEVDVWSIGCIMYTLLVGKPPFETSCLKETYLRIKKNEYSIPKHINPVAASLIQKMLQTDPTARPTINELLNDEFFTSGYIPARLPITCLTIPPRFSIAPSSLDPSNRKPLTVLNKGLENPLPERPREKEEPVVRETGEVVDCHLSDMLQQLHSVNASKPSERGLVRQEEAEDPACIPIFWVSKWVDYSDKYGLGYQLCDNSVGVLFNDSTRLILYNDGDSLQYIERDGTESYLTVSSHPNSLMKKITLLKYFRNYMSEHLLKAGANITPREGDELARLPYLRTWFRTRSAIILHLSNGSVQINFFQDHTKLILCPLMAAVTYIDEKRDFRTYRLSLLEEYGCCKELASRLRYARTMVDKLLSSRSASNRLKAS
Chain of Serine/threonine-protein kinase TBK1 (Homo sapiens) (Q9UHD2 whole entry): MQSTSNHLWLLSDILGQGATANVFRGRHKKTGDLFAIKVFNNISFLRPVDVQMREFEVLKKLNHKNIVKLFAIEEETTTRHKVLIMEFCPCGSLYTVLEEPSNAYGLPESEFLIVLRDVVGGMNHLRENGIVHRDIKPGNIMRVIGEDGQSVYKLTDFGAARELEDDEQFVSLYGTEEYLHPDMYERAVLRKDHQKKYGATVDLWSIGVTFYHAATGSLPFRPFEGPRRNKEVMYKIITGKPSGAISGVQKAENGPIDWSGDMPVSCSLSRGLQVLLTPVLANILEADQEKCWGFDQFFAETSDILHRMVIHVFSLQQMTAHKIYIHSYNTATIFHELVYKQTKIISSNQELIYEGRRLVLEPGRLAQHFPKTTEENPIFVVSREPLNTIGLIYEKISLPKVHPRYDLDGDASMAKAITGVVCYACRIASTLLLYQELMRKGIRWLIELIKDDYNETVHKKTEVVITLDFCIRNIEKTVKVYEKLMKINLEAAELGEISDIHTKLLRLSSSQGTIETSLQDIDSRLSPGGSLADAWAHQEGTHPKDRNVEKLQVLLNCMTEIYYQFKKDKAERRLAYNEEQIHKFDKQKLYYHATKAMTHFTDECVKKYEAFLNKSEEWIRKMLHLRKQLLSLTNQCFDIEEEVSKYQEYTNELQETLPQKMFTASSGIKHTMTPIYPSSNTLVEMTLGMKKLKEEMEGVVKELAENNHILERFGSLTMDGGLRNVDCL
Chain of Tyrosine-protein kinase Lck (Homo sapiens) (P06239 2-509 limits assumed): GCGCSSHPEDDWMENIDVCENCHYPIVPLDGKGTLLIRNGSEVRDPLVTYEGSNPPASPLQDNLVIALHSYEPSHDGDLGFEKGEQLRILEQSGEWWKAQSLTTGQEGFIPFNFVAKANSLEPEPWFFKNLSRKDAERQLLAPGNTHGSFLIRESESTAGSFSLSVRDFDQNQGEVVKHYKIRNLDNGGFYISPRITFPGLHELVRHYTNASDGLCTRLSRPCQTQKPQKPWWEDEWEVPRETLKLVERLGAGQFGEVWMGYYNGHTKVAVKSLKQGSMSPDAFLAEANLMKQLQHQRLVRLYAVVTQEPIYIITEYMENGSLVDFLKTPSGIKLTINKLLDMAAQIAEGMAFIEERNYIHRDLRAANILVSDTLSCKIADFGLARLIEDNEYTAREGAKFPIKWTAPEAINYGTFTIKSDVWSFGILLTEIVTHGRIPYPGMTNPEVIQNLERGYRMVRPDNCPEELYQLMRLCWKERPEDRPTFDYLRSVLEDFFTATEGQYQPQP

Compound: CC(O)CNc1nc(NCc2ccc(-c3ccccn3)cc2)c2[nH]nc(C(C)C)c2n1 (stereo not given)
- IC50 [1]: 0.021 µM
- Activity [2]: Active
- Activity [3]: 67%
- Activity [4]: 77%
- Activity [5]: 77%
- Activity [6]: 79%
- IC50 [7]: 0.057 µM
- Activity [8]: Dose-dependent effect
- IC50 ([8]; MCF7, 72 h): 0.027 µM
- IC50 [9]: 0.087 µM
- Activity [10]: Dose-dependent effect
- Activity [11]: Active
- Activity [12]: Active
- Activity [13]: Active
- Activity [14]: Dose-dependent effect
- Activity [15]: Active
- Activity [16]: Active
- Activity [17]: 90%
- Activity [18]: 92%
- Activity [19]: 93%
- Activity [20]: 96%
- Activity [21]: 97%
- Activity [22]: > 100%
- Activity [23]: > 100%
- Activity [24]: > 100%
- Activity [25]: > 100%
- Activity [26]: > 100%
- Activity [27]: > 100%
- Activity [28]: > 100%
- Activity [29]: > 100%
- Activity [30]: > 100%
- Activity [31]: > 100%
- Activity [32]: > 100%
- Activity [33]: > 100%
- Activity [34]: Active
